Assay results taken from PMC4263960 (Pediatric blood & cancer, 2013).

Assays:
[1] = system: CHLA-9 cell line; assay: DIMSCAN in vitro cytotoxicity testing, CHLA-9; assay type: cell-based
Procedure, shortened: (§1)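 Test compound incubated with cells of a 24-line pediatric cancer panel for 96 h at 0.1 nM to 1 μM, then assessed by DIMSCAN. Relative IC50 (rIC50) derived per line. Panel comparison value is the panel rIC50 divided by the rIC50 of each cell line.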

[2] = system: NB-1771 neuroblastoma xenograft; assay: PPTP in vivo xenograft testing, NB-1771; set-up: species or system mice
[3] = system: SJ-GBM2 cell line; assay: DIMSCAN in vitro cytotoxicity testing, SJ-GBM2; assay type: cell-based
Procedure, shortened: as §1

[4] = Human pharmacokinetics of eribulin; assay type: in vivo, humans; conditions: plasma, intravenous, 1.4 mg/m2
[5] = system: PPTP solid tumor xenografts; assay: PPTP in vivo testing, solid tumor xenograft panels summary; set-up: species or system mice
[6] = system: NB-EBc1 cell line; assay: DIMSCAN in vitro cytotoxicity testing, NB-EBc1; assay type: cell-based
Procedure, shortened: as §1

[7] = system: D456 glioblastoma xenograft; assay: PPTP in vivo xenograft testing, D456; set-up: species or system mice
[8] = system: NB-EBc1 neuroblastoma xenograft; assay: PPTP in vivo xenograft testing, NB-EBc1; set-up: species or system mice
[9] = system: Rh41 ALV rhabdomyosarcoma xenograft; assay: PPTP in vivo xenograft testing, Rh41; set-up: species or system mice
[10] = 1 mg/kg IP Q4Dx3 repeated at Day 21
[11] = NB-EBc1, 1 mg/kg IP Q4Dx3 repeated at Day 21

## C=C1C[C@@H]2CC[C@@]34C[C@H]5O[C@H]6[C@@H](O3)[C@H]3O[C@H](CC[C@@H]3O[C@H]6[C@H]5O4)CC(=O)C[C@@H]3[C@@H](OC)[C@@H](C[C@H](O)CN)O[C@H]3C[C@H]3O[C@@H](CC[C@@H]1O2)C[C@@H](C)C3=C [Eribulin]
[1]; 96 h, read-out: rIC50
  IC50: 0.16 nM
[1]; CHLA-9
  Panel rIC50/Line rIC50: 1.68
  Relative in/out%: −49%
  Ymin % (observed): 1.82%
[2]; 1 mg/kg IP
  EFS activity: Low (Low activity = EFS T/C <2)
  Response activity: Int (intermediate activity by a score of ≥2 but <6)
  T/C volume activity: Low (Low activity = T/C >0.45)
[2]; [10]
  EFS T/C: 2.0
  Median final RTV (CD45%): >4
  Time to event: 14.8
[2]; 1 mg/kg IP, Day 21 or earlier
  Tumor volume T/C: 0.56
[3]; 96 h, read-out: rIC50
  IC50: 0.51 nM
[3]; SJ-GBM2
  Panel rIC50/Line rIC50: 0.53
  Relative in/out%: −95%
  Ymin % (observed): 0.46%
[4]
  AUC: 1580 ng·h/mL
[5]; Ewing sarcoma xenografts
  xenografts with CR or maintained CR: four of five
[5]; Ewing sarcoma xenografts, listed as eribulin
  xenografts with CR or maintained CR: 4 of 5
[5]; evaluable Ewing sarcoma xenografts
  xenografts with high EFS T/C activity: three of four
[5]; evaluable osteosarcoma xenografts
  xenografts with high EFS T/C activity: three of five
[5]; evaluable solid tumor xenografts, 1 mg/kg
  xenografts with significant difference in EFS distribution compared to control: 29 of 35
[5]; glioblastoma xenografts
  xenografts with CR or maintained CR: two of four
  xenografts with high EFS T/C activity: two of four
[5]; osteosarcoma xenografts
  xenografts with CR or maintained CR: three of six
  xenografts with high activity: three
[5]; rhabdomyosarcoma xenografts
  xenografts with CR or maintained CR: six of seven
  xenografts with MCR: 6 of 7
  xenografts with high EFS T/C activity: six of seven
[5]; solid tumor models
  lines with high EFS T/C activity: 17
  lines with intermediate EFS T/C activity: seven
[5]; solid tumor xenografts, 1 mg/kg
  xenografts with objective response: 18 of 35
[6]; 96 h, read-out: rIC50
  IC50: 14.8 nM
[6]; NB-EBc1
  Panel rIC50/Line rIC50: 0.02
  Relative in/out%: −92%
  Ymin % (observed): 1.76%
[7]; 1 mg/kg IP
  EFS activity: Int (Intermediate activity = criteria (a) and (b) above, but not having a net reduction in median tumor volume for treated animals at the end of the study)
  Response activity: Int (intermediate activity by a score of ≥2 but <6)
  T/C volume activity: Low (Low activity = T/C >0.45)
[7]; [10]
  EFS T/C: 3.4
  Median final RTV (CD45%): >4
  Time to event: 19.8
[7]; 1 mg/kg IP, Day 21 or earlier
  Tumor volume T/C: 1.00
[8]; NB-EBc1, 1 mg/kg IP
  EFS activity: Low (Low activity = EFS T/C <2)
  Response activity: Low (low activity by a score of <2)
  T/C volume activity: Low (Low activity = T/C >0.45)
[8]; [11]
  EFS T/C: 1.1
  Median final RTV (CD45%): >4
  Time to event: 4.5
[8]; NB-EBc1, 1 mg/kg IP, Day 21 or earlier
  Tumor volume T/C: 0.82
[8]; NB-EBc1 neuroblastoma xenograft
  objective response: not responsive
[9]; 1 mg/kg IP
  EFS activity: High (High activity requires: (a) an EFS T/C >2; (b) a significant difference in EFS distributions, and (c) a net reduction in median tumor volume for animals in the treated group at the end of treatment as compared to at treatment initiation)
  Response activity: High (A high level of activity is indicated by a score of 6 or more)
  T/C volume activity: High (High activity = T/C ≤0.15)
[9]; [10]
  EFS T/C: >3.0
  Median final RTV (CD45%): 0.0
[9]; 1 mg/kg IP, Day 21 or earlier
  Tumor volume T/C: 0.07
